Screens deposited in PubChem BioAssay by SRMLSC.
Yeast lifespan up: extends the lifespan of yeast; inhibition of the nicotinamide effect, % at 10 µM; 0.68% of 130,000 active; S. cerevisiae growth with nicotinamide, OD615; deaD strain in restrictive glucose medium;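 active means inhibition above a set limit, placed 3 SD over the median of all compounds, cut at about 26% in these data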
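Assay system: engineered S. cerevisiae DeaD replicative-lifespan strain, galactose-grown log-phase cells; Buffer or medium: CSMM-D glucose medium, restrictive; Probe or stimulus: nicotinamide 1.5 mM; Compound: single dose 10 µM compound, 0.25% DMSO; Schedule: 4 h preincubation then 48 h treatment at 30 °C; Technique: OD615 measurement.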
WT yeast gro inh: growth inhibition of WT yeast, mitochondrial fusion screen. inhibition, % at 10 µM. 2.1% of 190,000 active. mitochondrial fusion phenotypic screen, WT strain; in the data active means inhibition above about 58%; tested in S. cerevisiae
Yeast growth inh: chemicals that inhibit yeast BB579 growth in restrictive medium (lifespan-shortening candidates); S. cerevisiae BB579 growth, OD615, 48 h; inhibition, % at 10 µM; 0.51% of 140,000 active;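 active means inhibition above a set limit, 3 SD over the mean compound inhibition, cut at about 44% in these data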
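System: DeaD yeast strain BB579; buffer or medium: CSMM-D dextrose restrictive medium; technique: OD at 615 nm; schedule: 4 h cell preincubation, 48 h compound exposure, 30 °C humidified; doses: single 10 µM dose; controls: amphotericin B 10 µg/mL, positive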
RAM inhibit: yeast RAM network inhibition; S. cerevisiae dse1pr::URA3 reporter, 5-FOA growth OD615, 2 d; analog-sensitive cbk1-as2 kinase mutant strain; inhibition, % at 50 µM; 1.8% of 190,000 active;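 active means inhibition above a set limit, 3 SD over mean compound inhibition, cut at about 8.4% in these data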;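 further: inhibition rescues growth on 5-FOA so higher OD means more RAM inhibition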
Hits are given with their value; i = inactive; nt = no result shown. Only some compounds are listed: those with a hit (about 4.3% of all), similar ones and a draw of the others.

SMILES	Yeast lifespan up	WT yeast gro inh	Yeast growth inh	RAM inhibit
O=C1CC(N(CCc2ccccc2)C(=S)Nc2ccccc2)C(=O)N1c1ccccc1 (centres undefined)	i	71	i	i
CC(C)(C)c1ccc(CNc2ccc([N+](=O)[O-])cn2)cc1	i	80	i	i
COc1ccc(C(O)(c2ccccc2OC)C(CN2CCOCC2)c2ccccc2)cc1 (centres undefined)	nt	i	nt	i
CCCCC(=Nc1ccccc1OC)C1=C(O)CC(c2ccccc2)CC1=O (centres undefined)	67	i	i	i
Cc1ccc(C)c(NC(=S)N2CCCCCC2)c1	nt	i	i	i
c1ccc(OCCn2cnc3ccccc32)cc1	i	i	i	i
O=Nc1c(O)n(Cc2ccc(Cl)c(Cl)c2)c2ccccc12	i	i	87	i
COC(=O)c1c(NC(=O)CN2CCC3(O)CCCCC3C2c2ccccc2OC)sc(C)c1C (centres undefined)	i	73	i	i
O=C(/C=C/c1cccs1)Nc1ccncc1	i	i	i	i
Cn1c(N=Nc2ccccc2)nc2ccccc21	i	86	i	i
COc1cc(NC(=S)NN2CCN(C)CC2)cc(OC)c1OC	nt	i	nt	i
CCC(C)Nc1c([N+](=O)[O-])cc(C)cc1[N+](=O)[O-] (centres undefined)	i	67	i	i
CSc1ccccc1NC(=O)CO/N=C(\C)c1cc2ccccc2o1	i	i	i	9.2
CC(=O)Nc1ccc(S(=O)(=O)Nc2ccc3c(c2)C(=O)OC3)cc1	nt	i	nt	i
N#C/C(=C/c1cn(-c2ccccc2)nc1-c1cccc(OCc2ccccc2)c1)C(=O)NCCCn1ccnc1	i	i	i	i
CCCn1nnnc1NC(=O)COc1ccc(Br)cc1	nt	i	nt	i
CSc1ccc(OC2CCN(Cc3ccccc3)CC2)cc1	i	63	i	i
COc1cccc(-n2c(=O)[nH]cc(C(=O)Nc3ccc4c(c3)OCCO4)c2=O)c1	i	i	i	8.8
O=C(CCc1nnc(C2(c3ccc(Cl)cc3)CCC2)o1)NCCCn1cccn1	nt	i	nt	i
Cc1cc(C)c(-c2c(O)c3cnn(-c4ccccc4)c3[nH]c2=O)c(C)c1	i	i	i	i
C/C(=N\N=C(/N)SC1CC(=O)N(c2ccc(Cl)c(Cl)c2)C1=O)c1cccs1 (centres undefined)	i	98	i	i
COc1ccccc1Nc1nc(N)nc(CN2CC(C)CC(C)C2)n1 (centres undefined)	nt	i	nt	i
O=C(COc1ccc(Br)cc1Br)NC1CCCC1	nt	i	nt	i
O=C1c2ccccc2NC(c2ccc([N+](=O)[O-])cc2)N1O (centres undefined)	nt	i	nt	i
CCOc1ncccc1C(=O)OCC(=O)c1ccc(C)c(C)c1	nt	i	nt	i
SMILES	Yeast lifespan up	WT yeast gro inh	Yeast growth inh	RAM inhibit
CCOc1cccc(-c2nn(-c3ccccc3)cc2/C=C(/C#N)C(=O)NCCCn2ccnc2)c1	i	60	i	i
Cc1cccc(OCCCSc2nc3ccc(C)cc3[nH]2)c1	i	82	i	i
Cc1ccc(NC(=O)C2SC(=Nc3ccccc3)C(C(=O)Nc3ccc(Cl)cc3)=C2N)cc1 (centres undefined)	nt	66	nt	i
COc1ccc(N2CCN(C(=S)Nc3cccc(C)c3C)CC2)cc1	i	i	i	10
COc1ccc(-n2ncc3c(NCc4ccco4)ncnc32)cc1	i	68	i	i
Cc1ccc(S(=O)(=O)Nc2ccccc2C(N)=O)cc1	i	i	i	i
CC(=O)Nc1c(O)nc(SCC(=O)Nc2nnc(SCc3ccccc3)s2)[nH]c1=O	nt	i	nt	i
CC(=O)c1cccc(N(C(=O)Cn2nnc3ccccc32)C(C(=O)NCC2CCCO2)c2ccc(N3CCOCC3)cc2)c1 (centres undefined)	nt	i	nt	11
COc1cc2c(cc1NC(=S)Nc1cccc(C(F)(F)F)c1)oc1ccccc12	i	64	i	i
CC1CC(C)CN(c2ncnc3c2cnn3-c2ccc(Cl)cc2)C1 (centres undefined)	i	62	i	i
COc1ccc(NS(=O)(=O)c2cccc(-c3nnc(-c4ccccc4)o3)c2)cc1	nt	i	i	i
COc1cccc(CC2(CO)CCCN(Cc3ccc(C)s3)C2)c1 (centres undefined)	nt	i	nt	i
c1ccc2c(c1)ncn2CCCOc1ccc2c(c1)CCC2	i	65	i	i
CCc1c(O)cc(=O)n(-c2ccccc2)c1-c1ccccc1	i	i	i	i
COc1cc(/C=C/C(=O)c2ccc(F)cc2)cc(OC)c1OC	nt	i	nt	i
S=C(Nc1ccc(Nc2ccccc2)cc1)NC1CCCCCC1	nt	81	nt	i
CCN1CC=C2C(C#N)=C(N)C(C#N)(C#N)C(c3cc(Cl)ccc3Cl)C2C1 (centres undefined)	i	i	i	i
C/C(=N\OCC(=O)Nc1ccc(F)c(F)c1F)c1cc2ccccc2o1	i	i	i	i
O=C(O)Cc1sc(-c2ccccc2Cl)nc1-c1ccccc1	nt	i	nt	i
Cc1ccc(OCc2ccc(C(=O)Nc3ccc(S(N)(=O)=O)cc3)o2)cc1	nt	i	nt	i
CCOc1ccc2nc(-c3cc(NC(C)=O)ccc3O)sc2c1	nt	i	nt	i
Cc1cc(N2CCN(c3nc(-c4ccccc4)cs3)CC2)c2ccccc2n1	nt	70	nt	i
O=C(CN1CCN(c2ncc(C(F)(F)F)cc2Cl)CC1)NCCNc1ncc(C(F)(F)F)cc1Cl	i	i	92.7	i
O=C(O)c1ccc(Cl)c(N2C(=O)Nc3ccccc3N2O)c1	nt	i	nt	i
O=C(COC(=O)Cc1ccc(Cl)cc1Cl)Nc1ccccc1OC(F)F	i	i	i	i
SMILES	Yeast lifespan up	WT yeast gro inh	Yeast growth inh	RAM inhibit
COc1ccccc1N=C(C)C1=C(O)CC(c2ccccc2)CC1=O (centres undefined)	nt	i	nt	i
COc1ccc2nc(NC(=S)N(C)C)sc2c1	i	i	65	i
COc1ccccc1C1CC(c2cccs2)=Nc2ccccc2S1 (centres undefined)	i	i	i	i
CN(C)S(=O)(=O)c1ccc(C(=O)NCC(=O)N/N=C/c2ccccc2Cl)cc1	nt	i	nt	i
CC(C)OC(=O)C(C(=O)C(F)(F)F)c1cc(NS(=O)(=O)c2ccc3ccccc3c2)c2ccccc2c1O (centres undefined)	i	62	i	i
CCCCCC1CCC(C(=O)O)CC1 (centres undefined)	i	i	52	i
COc1ccccc1CNC(=S)NC1CCCCC1	nt	i	nt	i
NNC(=O)CN1CCN(c2ncc(C(F)(F)F)cc2Cl)CC1	nt	i	nt	i
Cc1nc(N)sc1N=Nc1ccc(Br)cc1	i	66.3	i	i
O=C(CCc1ccccc1)Nc1ncc2c(n1)CCCC2=O	i	60	i	i
Cn1c(CCN2CCN(c3ccccc3)CC2)nc2cc(NC(=O)c3ccco3)ccc21	i	76	i	i
Nc1nc(SCC(=O)Nc2ncc(C(F)(F)F)cc2Cl)n[nH]1	nt	i	nt	i
O=C(NCCN1CCOCC1)c1ccc(=O)oc1	i	62	i	i
CN1CCN(c2ncnc3c2c(-c2ccccc2)cn3-c2ccc(F)cc2)CC1	nt	i	nt	i
